The values that follow come from ChEMBL document CHEMBL4428038, “Overcoming chloroquine resistance in malaria: Design, synthesis and structure-activity relationships of novel chemoreversal agents” (Eur J Med Chem, 2016).

Active and inactive are the calls of the source. The calls are words filed in the database; no cut-off is given here.

The test system of data set [1] is Plasmodium falciparum K1. Briefly: Inhibition of CRT CVIET haplotype mutant in chloroquine-resistant Plasmodium falciparum K1 isolate MRA-159 assessed as reversal of chloroquine resistance by measuring reduction in chloroquine IC50 at 500 nM relative to chloroquine alone.
Data set [2] relates to Plasmodium falciparum 7G8. Briefly: Inhibition of CRT SVMNT haplotype mutant in intermediate chloroquine-resistant Plasmodium falciparum 7G8 isolate MRA-154 t assessed as reversal of chloroquine resistance by measuring reduction in chloroquine IC50 at 500 nM relative to chloroquine alone.
A short description of data set [3]: Permeability of compound incubated for 16 hrs at pH 7.4 by PAMPA. The class given is ADME. To be noted: read-out: Peff. A general note: The PAMPA barrier holds no transporters, so it reflects passive diffusion.
The test system of the next data set is TAMH. Put plainly: Cytotoxicity against TAMH assessed as reduction in cell viability by CellTiter-Glo assay. The conditions noted are these: Mus musculus. It is filed as cell-based. The procedure, abridged:
(§1)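 For TAMH (hepatocyte line) and AC10 (cardiomyocyte line), viability was read by ATP luminescence (CellTiter-Glo), and the value reported is IC50.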
Background: ATP-based viability assays read luminescence as a measure of living cells.

Data set [4] can be described thus: (§2) Inhibition of CRT SVMNT haplotype mutant in intermediate chloroquine-resistant Plasmodium falciparum 7G8 isolate MRA-154 assessed as reversal of chloroquine resistance by measuring reduction in chloroquine IC50 relative to chloroquine alone. Summed up:
(§3)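 Chloroquine IC50 was determined in the presence of a fixed 500 nM chemoreversal agent, against chloroquine alone. The RMI is the ratio of chloroquine IC50 with agent to chloroquine IC50 alone. Mean of n = 3; two-tailed t test versus chloroquine without agent.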

The subject of data set [5] is Plasmodium falciparum 7G8. The description is as §2. The procedure, abridged: as §3
The nature of data set [6]: Resistance index, ratio of chloroquine IC50 for chloroquine-resistant Plasmodium falciparum K1 isolate MRA-159 CRT CVIET haplotype mutant to chloroquine IC50 for chloroquine-sensitive Plasmodium falciparum 3D7 isolate MRA-102 at 500 nM. The procedure, abridged:
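Chloroquine IC50 was measured with the chemoreversal agent fixed at 500 nM in K1 or 7G8 and in sensitive 3D7 (means, n = 3). The resistance ratio is the chloroquine IC50 in K1 or 7G8 divided by the chloroquine IC50 in 3D7.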

The test system of data set [7] is Plasmodium falciparum. Put plainly: Intrinsic antimalarial activity against chloroquine-sensitive Plasmodium falciparum 3D7 isolate MRA-102 assessed as reduction in parasite viability at 500 nM. The class given is functional, organism-based.
Data set [8] relates to Plasmodium falciparum K1. Briefly: Inhibition of CRT CVIET haplotype mutant in Plasmodium falciparum K1 isolate MRA-159 infected in erythrocytes assessed as chloroquine-coumarin probe accumulation at 10 uM after 10 hrs by Hoechst 33342 staining based flow cytometry (reference value: 35.57 +/- 3.84%). It is filed as cell-based. Also noted: scale not given: the % may be the effect or the level left. Summed up:
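Infected erythrocyte cultures at 2.5% hematocrit and 7–12% parasitemia, synchronized to late-ring/early-trophozoite stage, were incubated with chloroquine-coumarin probe plus test agent for 10 h at 37 C. Cells were then washed, resuspended in PBS and read by flow cytometry (405 nm excitation, 450/50 filter). Hoechst-stained duplicate wells set parasitemia. Uptake = % infected erythrocytes fluorescent. Controls: PBS (negative), desipramine and parent compound (positive). ≥3 independent experiments; mean ± SEM.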

The nature of data set [9]: Aqueous kinetic solubility of compound in pH 7.4 solution incubated for 24 hrs. It is filed as physicochemical. The conditions noted are these: aqueous solution pH 7.4, pH 7.4; read-out: Kinetic_solubility.
For data set [10], the system named is Plasmodium falciparum. Briefly: Potentiation of chloroquine-induced antimalarial activity against chloroquine-sensitive Plasmodium falciparum 3D7 isolate MRA-102 assessed as concentration required for 50% reduction in chloroquine IC50 at 500 nM relative to chloroquine alone. The class given is functional, organism-based.
Data set [11] deals with Plasmodium falciparum. Put plainly: Intrinsic antimalarial activity against chloroquine-resistant Plasmodium falciparum K1 isolate MRA-159 harboring CRT CVIET haplotype mutant assessed as reduction in parasite viability at 500 nM. It is filed as functional, organism-based.
Data set [12] has as its system Plasmodium falciparum. Put plainly: Potentiation of chloroquine-induced antimalarial activity against chloroquine-sensitive Plasmodium falciparum HB3 isolate MRA-155 assessed as reduction in chloroquine IC50 at 500 nM relative to chloroquine alone. The class given is functional.
Data set [13] is described as follows: Resistance index, ratio of EC50 for intermediate chloroquine-resistant Plasmodium falciparum 7G8 isolate MRA-154 CRT SVMNT haplotype mutant to EC50 for chloroquine-sensitive Plasmodium falciparum 3D7 isolate MRA-102. The procedure, abridged:
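EC50 is the concentration of chemoreversal agent that halves the chloroquine concentration needed to inhibit survival of half the parasites. It was derived from dose-dependent shifts in chloroquine IC50, measured in 7G8 and 3D7. The index is the 7G8 EC50 divided by the 3D7 EC50.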

Data set [14] in a line: Permeability of compound incubated for 6 hrs at pH 7.4 by PAMPA. It is filed as ADME. To be noted: read-out: Peff.
The subject of data set [15] is Plasmodium falciparum. Briefly: Intrinsic antimalarial activity against chloroquine/artemisinin-resistant Plasmodium falciparum ARS272 harboring CRT K76T mutant assessed as reduction in parasite viability at 500 nM. The class given is functional, organism-based.
The nature of data set [16]: Therapeutic index, ratio of IC50 for TAMH to EC50 for chloroquine-resistant Plasmodium falciparum K1 isolate MRA-159 CRT CVIET haplotype mutant. The class given is toxicity. The conditions noted are these: mouse, TAMH cells; read-out: Ratio IC50/EC50. Summed up: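 Host-cell IC50 was measured by ATP-luminescence viability assay in TAMH hepatocytes (mean of n = 4 independent determinations) or AC10 cardiomyocytes. Each IC50 was divided by the K1 EC50, the concentration of chemoreversal agent that halves the chloroquine concentration needed for 50% parasite inhibition.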

The nature of data set [17]: Cytotoxicity against human AC10 cells assessed as reduction in cell viability by CellTiter-Glo assay. The class given is cell-based. The procedure, abridged: as §1
Data set [18] concerns Plasmodium falciparum. Put plainly: Intrinsic antimalarial activity against chloroquine/artemisinin-resistant Plasmodium falciparum ARS233 harboring CRT K76T mutant assessed as reduction in parasite viability at 500 nM. It is filed as functional, organism-based.
Data set [19] deals with Plasmodium falciparum. Put plainly: Intrinsic antimalarial activity against chloroquine-resistant Plasmodium falciparum NHP4559 harboring CRT K76T mutant assessed as reduction in parasite viability at 500 nM. The class given is functional, organism-based.
Data set [20] has as its system T1, Chloroquine resistance transporter (Plasmodium falciparum), Q9N623 [K76T].
T1 sequence (whole entry): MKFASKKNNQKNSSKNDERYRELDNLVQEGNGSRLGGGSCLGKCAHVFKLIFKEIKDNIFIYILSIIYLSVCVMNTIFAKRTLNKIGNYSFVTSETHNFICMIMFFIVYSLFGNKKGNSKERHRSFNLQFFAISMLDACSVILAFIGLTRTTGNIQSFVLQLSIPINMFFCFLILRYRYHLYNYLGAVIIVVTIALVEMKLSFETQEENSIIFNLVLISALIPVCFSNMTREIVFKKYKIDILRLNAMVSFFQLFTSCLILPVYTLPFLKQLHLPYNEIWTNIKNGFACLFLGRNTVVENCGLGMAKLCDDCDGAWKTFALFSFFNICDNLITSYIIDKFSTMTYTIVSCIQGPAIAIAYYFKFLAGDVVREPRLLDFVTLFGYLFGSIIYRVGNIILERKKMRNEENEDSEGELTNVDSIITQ
Put plainly: Inhibition of CRT K76T mutant in chloroquine-resistant Plasmodium falciparum Dd2 isolate MRA-156 assessed as reversal of chloroquine resistance by measuring reduction in chloroquine IC50 at 500 nM relative to chloroquine alone.

Data set [21] has the same test system. Briefly: Inhibition of CRT K76T mutant in chloroquine/artemisinin-resistant Plasmodium falciparum ARS272 assessed as reversal of chloroquine resistance by measuring reduction in chloroquine IC50 at 500 nM relative to chloroquine alone.
For data set [22], the system named is Plasmodium falciparum. Put plainly: Intrinsic antimalarial activity against chloroquine-sensitive Plasmodium falciparum HB3 isolate MRA-155 assessed as reduction in parasite viability at 500 nM. It is filed as functional, organism-based.

The term IC50 denotes the concentration that inhibits the measured activity by half. What is called EC50 is the concentration giving half of the maximal effect. As for `c1ccc(CN[C@@H]2C3CCN(CC3)[C@@H]2Cc2ccccc2)cc1` (relative stereo), the Ratio IC50 in the data set with Plasmodium falciparum K1 [1] was found to be 0.39; in data set [2], 0.8; in data set [6] it was 6.4; in the data set on Plasmodium falciparum [12], 1.12; in data set [20], 0.6; in data set [21], 0.43. Moreover, in [3], the Papp at 16 h was 14.5 ×10⁻⁶ cm/s. Further, the IC50 was greater than 100 µM in the data set on TAMH and 71.5 µM in data set [17]. Besides, the EC50 in [4] is 0.38 µM. Further, the inhibition entry in data set [5] was “Dose-dependent effect”. Moreover, the outcome with Plasmodium falciparum [7], with Plasmodium falciparum [10], in the data set on Plasmodium falciparum [11], in the data set on Plasmodium falciparum [15], in the data set on Plasmodium falciparum [18] and in the data set with Plasmodium falciparum [19] was inactive. The outcome in the data set on Plasmodium falciparum [22] was inactive. Also, the Activity in the data set on Plasmodium falciparum K1 [8] worked out at 83.4%. Also, the solubility kinetic at 24 h in [9] is greater than 310 µg/mL. Further, the Ratio EC50 in data set [13] is 2. In addition, the Papp at 6 h in [14] turned out to be 19.2 ×10⁻⁶ cm/s. Further, the selectivity ratio in [16] was greater than 588.
